This is an account of results in paper PMC12638245 (Nature Metabolism, 2025).

Test [1] concerns hepatic ChREBP transcription programme. The format is in vivo, mouse. The following applies: liver. A digest of the protocol: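 Mice aged 8–16 weeks, single-housed on chow with water or 5% (w/v) glycerol as the only drink for 2 days. Livers freeze-clamped in liquid nitrogen. RNA from 20 mg liver, DNase-treated, RIN >5.0; libraries from 150 ng RNA. Paired-end 150 bp sequencing, >20 million read pairs per sample. HTSeq counts, TMM normalisation in edgeR, GLMs with sequencing batch as covariate.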

Test [2] has as its system hepatic G3P, hexose phosphates, pentose phosphates. The test can be described thus: Targeted LC-MS metabolomics of mouse liver. The format is in vivo. Put shortly: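 Freeze-clamped liver powder (2.0 mg) spiked with 13C3-G3P (2.28 µM final) or a 13C yeast extract internal standard (hexose/pentose phosphates). Boiling 25% 10 mM HEPES/75% ethanol extraction, 55 °C 5 min, sonication, spin at 16,100g, dried, diluted 20-fold. Ion-pair reversed-phase UHPLC (tributylamine/acetic acid, methanol gradient), negative-mode targeted MS2. G3P and hexose phosphates quantified; pentose phosphates relative only.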

The subject of test [3] is circulating FGF21. The test can be described thus: Serum FGF21 ELISA in mice given 5%. The format is in vivo, mouse. The following applies: mice of each genotype, 5% (w/v) glycerol in drinking water for 2 days, vs water. Put shortly:
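Mice aged 8–16 weeks, single-housed for 2 days on chow with water or 5% (w/v) glycerol. Blood taken at decapitation; serum spun 8,000g, 10 min, 4 °C. Sandwich ELISA: samples 2 h at room temperature, HRP-conjugated anti-FGF21 2 h, substrate 30 min, read at 450 nm with 570 nm correction. Haemolysed samples excluded; genotype-blinded analysis; two-way ANOVA with Tukey.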

The test system of test [4] is ChREBP. To be noted: G3P added to HEK293T cells expressing ChREBP and MLX; cited from earlier work.
Where [5] appears, read: genotype and/or addition of glycerol.

Regarding `OCC(O)CO` [glycerol], the “induction of ChREBP transcripts by glycerol” value in test [1] (Slc25a13-/- Gpd2-/- double mutant) is recorded as “no further induction”. Also, the Srebf1 expression entry in test [1] (addition of glycerol) is reported as “unaffected”. The “induction of ChREBPα transcript by glycerol” value in test [1] (wild-type and single mutant strains) is recorded as “two- to threefold”. In test [2] (setting [5]), the “hepatic concentrations of hexose phosphates” value is given as “not altered” and the “relative levels of pentose phosphates in liver” value was “unaffected”. In addition, the “hepatic G3P level” value in test [2] (glycerol-exposed male mice, each of the four genotypes, vs water) is “tended to be higher”. Moreover, the “circulating FGF21” value in test [3] was “significantly elevated circulating FGF21”.
`O=P(O)(O)OCC(O)CO` (centres unmarked) [G3P, glycerol-3-phosphate]: the “protection of ChREBP from thermal precipitation” value in test [4] is recorded as “protected ChREBP from thermal precipitation”.
